Test results as given in ChEMBL document CHEMBL4680084, “New β-Lactam Derivatives Modulate Cell Adhesion and Signaling Mediated by RGD-Binding and Leukocyte Integrins” (J Med Chem, 2016).
The source made the active and inactive calls. The rule behind the calls is not given here.

Tests used:
[1] = target: T1, Integrin alpha-4/beta-1 (Homo sapiens, UniProt P05556+P13612); test: Antagonist activity at alpha4beta1 in human Jurkat E6.1 cells assessed as reduction in VCAM-1 induced ERK1/2 phosphorylation at 1 to 100 pM by Western blot analysis; assay type: cell-based; conditions: filed as antagonist, dose 1-100 pM
[2] = target: T2, Integrin alpha-5/beta-1 (Homo sapiens, UniProt P05556+P08648); test: Antagonist activity at alpha5beta1 in human K562 cells assessed as assessed as reduction in ERK1/2 phosphorylation at 1 to 100 nM by Western blot analysis; assay type: cell-based; conditions: filed as antagonist, dose 1-100 nM
[3] = target: T3, Integrin alpha-V/beta-5 (Homo sapiens, UniProt P06756+P18084); test: Antagonist activity at alphaVbeta5 in human MCF7 cells assessed as reduction in cell adhesion to fibrinogen pre-incubated for 30 mins before fibrinogen and further incubated for 1 hr by nitrophenyl-N-acetyl-beta-D-glucosaminide substrate based chromogenic assay
In short: (§1)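 Compound or methanol vehicle pre-incubated with cells for 30 min at room temperature. Cells then plated on wells coated overnight at 4 °C with fibronectin 10 µg/mL (SK-MEL-24, K562, HT-29) or fibrinogen 10 µg/mL (MCF7, HEL). Seeding was 50,000 cells/well, or 100000 for HEL. Adhesion ran 1 h at room temperature. Wells washed with 1% BSA/PBS. Quadruplicate, at least three repeats.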

[4] = target: T1, Integrin alpha-4/beta-1; test: Inhibition of fibronectin binding to […] isolated from human Jurkat E6.1 cells incubated for 1 hr by scintillation-proximity assay based competitive solid-phase binding assay; assay type: tissue-based
[5] = target: T4, Integrin alpha-IIb/beta-3 (Homo sapiens, UniProt P05106+P08514); test: Agonist activity at alpha2bbeta3 in human HEL cells assessed as increase in cell adhesion to fibrinogen pre-incubated for 30 mins before fibrinogen and further incubated for 1 hr by nitrophenyl-N-acetyl-beta-D-glucosaminide substrate based chromogenic assay; in short: as §1
[6] = target: T5, Integrin alpha-V/beta-6 (Homo sapiens, UniProt P06756+P18564); test: Antagonist activity at alphaVbeta6 in human HT-29 cells assessed as reduction in cell adhesion to fibronectin pre-incubated for 30 mins before fibronectin and further incubated for 1 hr by nitrophenyl-N-acetyl-beta-D-glucosaminide substrate based chromogenic assay; in short: as §1
[7] = system: K562; test: Toxicity in human K562 cells assessed as induction of cell necrosis and/or apoptosis incubated for 3 hrs by annexin V-PE and 7-AAD staining based by flow cytometry; conditions: k562, 3 h
In short: (§2)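 After 3 h incubation, cells resuspended in complete medium and stained with annexin V-PE/7-AAD reagent for 20 min at room temperature in the dark. Flow cytometry sorted cells into viable, early apoptotic and late apoptotic/necrotic populations.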

[8] = target: T6, Integrin alpha-V/beta-3 (Homo sapiens, UniProt P05106+P06756); test: Inhibition of fibronectin binding to human recombinant alphaVbeta3 expressed in HEK293 cells incubated for 1 hr by […] competitive solid-phase binding assay; assay type: cell-based
[9] = target: T6, Integrin alpha-V/beta-3; test: Antagonist activity at alphaVbeta3 in human SK-MEL-24 cells assessed as reduction in cell adhesion to fibronectin pre-incubated for 30 mins before fibronectin and further incubated for 1 hr by nitrophenyl-N-acetyl-beta-D-glucosaminide substrate based chromogenic assay; in short: as §1
[10] = target: T7, Integrin alpha-L/beta-2 (LFA-1) (Homo sapiens, UniProt P05107+P20701); test: Antagonist activity at alphaLbeta2 in human Jurkat E6.1 cells assessed as reduction in cell adhesion to ICAM1 pre-incubated for 30 mins before ICAM1 and further incubated for 30 mins by […]; assay type: cell-based
In short: (§3)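 Jurkat E6.1 cells labelled with CellTracker green CMFDA (12.5 µM, 30 min, 37 °C), washed, then pre-incubated 30 min at 37 °C with compound or methanol. Plated at 500,000/well on VCAM-1 (α4β1) or ICAM-1 (αLβ2) coated wells (5 µg/mL) for 30 min at 37 °C. Cells lysed in 0.5% Triton X-100; fluorescence read Ex485/Em535. Quadruplicate, at least three repeats.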

[11] = target: T1, Integrin alpha-4/beta-1; test: Antagonist activity at alpha4beta1 in human Jurkat E6.1 cells assessed as reduction in exposure of HUTS-21 epitope measured by mAb binding; assay type: cell-based; conditions: filed as antagonist
In short: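 Jurkat E6.1 cells at 10⁶/mL in 1% BSA/HBSS incubated 30 min at 37 °C with compound. PE-labelled HUTS-21 mAb then added for 45 min at room temperature. Cells washed, 10,000 analysed by flow cytometry. MFI corrected to isotype control set to 0. Four independent experiments in duplicate.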

[12] = system: HEL; test: Toxicity in human HEL cells assessed as induction of cell necrosis and/or apoptosis incubated for 3 hrs by annexin V-PE and 7-AAD staining based by flow cytometry; in short: as §2
[13] = target: T7, Integrin alpha-L/beta-2 (LFA-1); test: Agonist activity at alphaLbeta2 in human Jurkat E6.1 cells assessed as increase in cell adhesion to ICAM1 pre-incubated for 30 mins before ICAM1 and further incubated for 30 mins by […]; assay type: cell-based; in short: as §3
[14] = target: T5, Integrin alpha-V/beta-6; test: Inhibition of fibronectin binding to alphaVbeta6 isolated form human HT-29 cells incubated for 1 hr by […] competitive solid-phase binding assay; assay type: tissue-based
[15] = target: T2, Integrin alpha-5/beta-1; test: Antagonist activity at alpha5beta1 in human K562 cells assessed as reduction in cell adhesion to fibronectin pre-incubated for 30 mins before fibronectin and further incubated for 1 hr by nitrophenyl-N-acetyl-beta-D-glucosaminide substrate based chromogenic assay
In short: as §1, with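 “BSA/PBS. Adherent cells read by hexosaminidase substrate, absorbance 405 nm.” for “BSA/PBS.”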

[16] = system: HT-29; test: Toxicity in human HT-29 cells assessed as induction of cell necrosis and/or apoptosis incubated for 3 hrs by annexin V-PE and 7-AAD staining based by flow cytometry; conditions: ht-29, 3 h; in short: as §2
[17] = target: T3, Integrin alpha-V/beta-5; test: Agonist activity at alphaVbeta5 in human MCF7 cells assessed as increase in cell adhesion to fibrinogen pre-incubated for 30 mins before fibrinogen and further incubated for 1 hr by nitrophenyl-N-acetyl-beta-D-glucosaminide substrate based chromogenic assay
In short: as §1, with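 “BSA/PBS. Adherent cells read by hexosaminidase substrate, absorbance 405 nm.” for “BSA/PBS.”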

[18] = system: SK-MEL-24; test: Toxicity in human SK-MEL-24 cells assessed as induction of cell necrosis and/or apoptosis incubated for 3 hrs by annexin V-PE and 7-AAD staining based by flow cytometry; conditions: sk-mel-24, 3 h; in short: as §2
[19] = target: T3, Integrin alpha-V/beta-5; test: Inhibition of fibrinogen binding to alphaVbeta5 isolated form human mCf7 cells incubated for 1 hr by […] competitive solid-phase binding assay
[20] = target: T5, Integrin alpha-V/beta-6; test: Agonist activity at alphaVbeta6 in human HT-29 cells assessed as increase in cell adhesion to fibronectin pre-incubated for 30 mins before fibronectin and further incubated for 1 hr by nitrophenyl-N-acetyl-beta-D-glucosaminide substrate based chromogenic assay
In short: as §1, with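 “BSA/PBS. Adherent cells read by hexosaminidase substrate, absorbance 405 nm.” for “BSA/PBS.”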

[21] = target: T4, Integrin alpha-IIb/beta-3; test: Antagonist activity at alpha2bbeta3 in human HEL cells assessed as reduction in cell adhesion to fibrinogen pre-incubated for 30 mins before fibrinogen and further incubated for 1 hr by nitrophenyl-N-acetyl-beta-D-glucosaminide substrate based chromogenic assay; in short: as §1
[22] = target: T1, Integrin alpha-4/beta-1; test: Antagonist activity at alpha4beta1 in human Jurkat E6.1 cells assessed as reduction in cell adhesion to VCAM1 pre-incubated for 30 mins before VCAM1 and further incubated for 30 mins by […]; assay type: cell-based
[23] = target: T2, Integrin alpha-5/beta-1; test: Inhibition of fibronectin binding to alpha5beta1 isolated from human K562 cells incubated for 1 hr by […] competitive solid-phase binding assay; assay type: tissue-based
In short: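 Plates coated overnight at 4 °C in carbonate buffer pH 9.6 with fibronectin 0.5 µg/mL (αvβ3, αvβ6, α5β1), fibrinogen 10 µg/mL (αIIbβ3, αvβ5) or ICAM-1 (αLβ2). Blocked 1 h in buffer containing Ca/Mg/Mn 1 mM each and 1% BSA. Purified integrin (3–10 µg/mL) incubated with compound (10⁻⁴–10⁻¹⁰ M) 1 h at room temperature. Bound integrin detected with primary antibody then AlexaFluor488 secondary, Ex485/Em535. Duplicate, at least three repeats.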

[24] = system: MCF7; test: Toxicity in human MCF7 cells assessed as induction of cell necrosis and/or apoptosis incubated for 3 hrs by annexin V-PE and 7-AAD staining based by flow cytometry; conditions: mcf7, 3 h; in short: as §2
[25] = target: T1, Integrin alpha-4/beta-1; test: Antagonist activity at alpha4beta1 in human Jurkat E6.1 cells assessed as reduction in VCAM-1 induced ERK1/2 phosphorylation at 1 to 100 nM by Western blot analysis; assay type: cell-based; conditions: filed as antagonist, dose 1-100 nM
[26] = target: T2, Integrin alpha-5/beta-1; test: Agonist activity at alpha5beta1 in human K562 cells assessed as increase in cell adhesion to fibronectin pre-incubated for 30 mins before fibronectin and further incubated for 1 hr by nitrophenyl-N-acetyl-beta-D-glucosaminide substrate based chromogenic assay
In short: as §1, with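 “BSA/PBS. Adherent cells read by hexosaminidase substrate, absorbance 405 nm.” for “BSA/PBS.”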

[27] = target: T1, Integrin alpha-4/beta-1; test: Agonist activity at alpha4beta1 in human Jurkat E6.1 cells assessed as increase in cell adhesion to VCAM1 pre-incubated for 30 mins before VCAM1 and further incubated for 30 mins by […]; assay type: cell-based; in short: as §3
[28] = target: T6, Integrin alpha-V/beta-3; test: Antagonist activity at alphaVbeta3 in human SK-MEL-24 cells assessed as reduction in cell adhesion to fibronectin at 10 to 10000 nM pre-incubated for 30 mins before fibronectin and further incubated for 1 hr by nitrophenyl-N-acetyl-beta-D-glucosaminide substrate based chromogenic assay; conditions: filed as antagonist, dose 10-10000 nM, time 90.0 min
In short: (§4)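 SK-MEL-24 cells pre-incubated 30 min at room temperature with compound (1×10^-10–1×10^-4 M) or methanol, then plated at 50,000/well on fibronectin (10 µg/mL) coated wells for 1 h at room temperature. Adherent cells quantified by 4-nitrophenyl-N-acetyl-glucosaminide hydrolysis, absorbance 405 nm. Quadruplicate, at least three repeats; IC50/EC50 derived.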

[29] = target: T6, Integrin alpha-V/beta-3; test: Agonist activity at alphaVbeta3 in human SK-MEL-24 cells assessed as increase in cell adhesion to fibronectin at 10 to 10000 nM pre-incubated for 30 mins before fibronectin and further incubated for 1 hr by nitrophenyl-N-acetyl-beta-D-glucosaminide substrate based chromogenic assay; conditions: filed as agonist, dose 10-10000 nM, time 90.0 min; in short: as §4

Structure (SMILES)	IC50 [3] [µM]	EC50 [5] [µM]	IC50 [6] [µM]	Activity [7]	IC50 [10] [µM]	Activity [12]	EC50 [13] [µM]	IC50 [15] [µM]	Activity [16]	EC50 [17] [µM]	Activity [18]	EC50 [20] [µM]	IC50 [21] [µM]	IC50 [22] [µM]	Activity [24]	further results
Cc1ccccc1NC(=O)N1C(=O)C[C@H]1C(=O)O	> 5	> 5	> 5	Non-Toxic	> 5	Non-Toxic	> 5	0.158	Non-Toxic	> 5	Non-Toxic	> 5	> 5	0.00139	Non-Toxic	Activity [1]: Dose-dependent effect; Activity [2]: Dose-dependent effect; IC50 [4]: 0.0011 µM; IC50 [8]: 0.285 µM; IC50 [9]: 0.352 µM; Activity [11]: Dose-dependent effect; IC50 [14]: > 1 µM; IC50 [19]: > 1 µM; IC50 [23]: 0.114 µM; Activity [25]: Active
Cc1ccccc1NC(=O)N1C(=O)C[C@H]1C(=O)NCCC(=O)O	> 5	> 5	> 5	Non-Toxic	> 5	Non-Toxic	> 5	> 5	Non-Toxic	> 5	Non-Toxic	> 5	> 5	> 5	Non-Toxic	EC50 [26]: > 5 µM; EC50 [27]: > 5 µM; Activity [28]: Active; Activity [29]: Active
